Source: PubChem (several laboratories)
NR2E3 ag-1: human photoreceptor-specific nuclear receptor agonism; Q9Y5X4; CHO-S Gal4-NCOR/VP16-NR2E3 two-hybrid, luciferase; inhibition of corepressor binding, % at 3.98 µM; hit rate 0.35% among 360,000;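 active = inhibition above the mean of all tested compounds plus 3 SD, cut at about 70% in these data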;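 note: higher means lower luciferase signal from less NR2E3 corepressor binding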
Target sequence (Q9Y5X4 whole entry, looked up, the tested form may be a part): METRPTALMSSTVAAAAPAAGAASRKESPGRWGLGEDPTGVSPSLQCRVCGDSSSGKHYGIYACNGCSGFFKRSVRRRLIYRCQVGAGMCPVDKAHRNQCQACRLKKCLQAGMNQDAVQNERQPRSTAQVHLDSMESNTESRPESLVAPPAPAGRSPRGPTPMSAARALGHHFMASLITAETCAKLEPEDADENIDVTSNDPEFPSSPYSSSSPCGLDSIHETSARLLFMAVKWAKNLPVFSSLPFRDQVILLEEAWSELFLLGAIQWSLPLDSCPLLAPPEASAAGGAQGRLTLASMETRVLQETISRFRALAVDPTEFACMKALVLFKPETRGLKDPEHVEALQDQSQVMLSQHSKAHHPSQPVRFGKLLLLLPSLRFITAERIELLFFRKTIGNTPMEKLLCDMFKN
PG9 Ab binder: small molecules binding HIV-1 gp120 antibody PG9 | TR-FRET gp120-PG9 antibody binding | inhibition, % at 6.7 µM | hit rate 0.43% among 360,000; in the data active = inhibition above about 8.5%
Rev-erbA mod: Rev-erb alpha (human) modulation. P20393. Rev-erbα–FITC-DNA binding, fluorescence polarization, 90 min. activity, % at 10 µM. hit rate 0.79% among 370,000;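 active = activity above about 14%, limit read from the data; passing the limit was not always enough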
rCAG binder: binds r(CAG) RNA repeats | r(CAG) RNA repeat, TO-PRO-1 dye displacement fluorescence | AID 651821 | inhibition, % at 3 µM | hit rate 1.3% among 370,000;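 active = inhibition above the plate cutoff, the mean of all test compounds on that plate plus 3 SD, cut at about 35% in these data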;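 note: higher means more dye released from RNA so lower well fluorescence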
NR2E3 ag-2: NR2E3 (human) agonism | Q9Y5X4 | GST-NR2E3/biotin-RetCOR TR-FRET, 1536-well | inhibition of corepressor binding, % at 4.78 µM | hit rate 0.12% among 320,000 | AID 2300;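 active = percent inhibition above the cutoff of mean plus 3 SD of all tested compounds, set per screening campaign, cut at about 20% in these data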
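Format: 1536-well format; test system: GST-NR2E3 and biotin-RetCOR proteins; read-out basis: percent inhibition of TR-FRET ratio; timing: 5 h incubation at 4 °C; detection: time-resolved FRET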
rCAG bind conf: r(CAG) RNA repeat binding, confirmation; hit rate 70% among 4,300; TO-PRO-1 dye displacement fluorescence; AID 652065; shares compounds with rCAG binder; inhibition, % at 3 µM;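 active = inhibition above a per-plate cutoff, the mean inhibition of sample wells plus 3 SD, cut at about 35% in these data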;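 note: loss of TO-PRO-1 fluorescence as compound displaces dye from 1x1 AA loop RNA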
dCAG dye counter: counter-screen for rCAG RNA binders: DNA CAG dye complex inhibitors; shares compounds with rCAG binder; d(CAG) DNA oligo TO-PRO-1 dye displacement, fluorescence; inhibition, % at 3 µM; hit rate 94% among 4,300;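 active = inhibition above its plate's cutoff, the mean test-well inhibition plus 3 SD, cut at about 4.8% in these data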;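 note: hits displace the dye from DNA and so lower well fluorescence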
Each line names hits and unclear results; the compound was inactive in the other large screens (follow-up assays come after a bar, where shown). An excerpt weighted towards active compounds, which were near 2.6% of everything screened.

CON(Cc1ccccc1)S(=O)(=O)c1ccccc1Br	none (no result: NR2E3 ag-1, NR2E3 ag-2)
CCN(CC)c1ccc(/C=C(/C#N)C(=O)NC(C)C)o1	none
COc1ccc(Cl)cc1-c1cc(C(=O)NCc2ccccc2)[nH]n1	none (no result: NR2E3 ag-2)
O=C(N[C@H](Cc1ccccc1)C(=O)NCc1ccc(OC(F)(F)F)cc1)[C@H]1O[C@@H](n2ccc(=O)[nH]c2=O)[C@H](O)[C@@H]1O	none (no result: NR2E3 ag-1, NR2E3 ag-2)
CC(=O)c1cccc(NC(=O)C(OC(=O)c2ccccc2NS(=O)(=O)c2cccs2)c2ccccc2)c1 (stereo not given)	rCAG binder 42.7 | rCAG bind conf 36.2 | dCAG dye counter 17.4
O=C1Nc2ccc(Br)cc2C12NNc1ccccc1O2 (stereo not given)	rCAG binder 61.3 | rCAG bind conf 57.9 | dCAG dye counter 47.5
COc1cc(C(=O)Nc2scc(-c3ccc(C)cc3)c2C(=O)O)cc(OC)c1OC	rCAG binder 49.7 | rCAG bind conf 75.5 | dCAG dye counter 39.3
COC(=O)c1ccc2nc(NC(=O)C(C)C)sc2c1	none
Cc1cc(N2C(=O)C(O)=C(C(=O)c3ccco3)C2c2cccc(O)c2)no1 (stereo not given)	none
COc1cc(C=O)ccc1OCc1ccncc1	none
Cc1ccc(C(=O)Nc2scc(-c3ccccc3)c2C(=O)O)cc1	rCAG binder 51.2 | rCAG bind conf inactive | dCAG dye counter 8.8
COc1ccc(CN2CCC(CNC(=O)NC3CCCC3)CC2)cc1	none (no result: NR2E3 ag-1, PG9 Ab binder, NR2E3 ag-2)
S=c1[nH]nc(-c2cc(-c3ccccc3)n[nH]2)n1/N=C/c1ccc(Cl)c(Cl)c1	none
O=C(O)c1ccccc1NS(=O)(=O)c1ccc2ccccc2c1	rCAG binder 38.6 | rCAG bind conf inactive | dCAG dye counter 6.1
O=C(CSc1nnc(SCc2ccccc2Cl)s1)N/N=C/c1ccc(C(=O)O)cc1	rCAG binder 49.2 | rCAG bind conf 60.4 | dCAG dye counter 17.3
S=c1[nH]nc(-c2cc(-c3ccccc3)n[nH]2)n1N=Cc1cccc(Oc2ccccc2)c1	rCAG binder 66 (no result: NR2E3 ag-1, PG9 Ab binder, NR2E3 ag-2) | rCAG bind conf 61 | dCAG dye counter 31
Cc1c(CCC(=O)O)c(=O)oc2cc3occ(-c4ccc(Br)cc4)c3cc12	rCAG binder 36.9 | rCAG bind conf 62.5 | dCAG dye counter 23.7
CSCCC(C(=O)NC(C)(C)C)n1c(-c2ccc3c(c2)OCO3)nc2ccccc21 (stereo not given)	none (no result: NR2E3 ag-1, NR2E3 ag-2)
Cc1ccc(NC(=O)CN2CCN(S(=O)(=O)c3ccc4c(c3)OCCO4)CC2)c(C)c1	none (no result: NR2E3 ag-2)
FC(F)(F)c1cccc(NC(=S)NNC(=S)NCc2ccccc2)c1	rCAG binder 78.5 | rCAG bind conf 63.3 | dCAG dye counter 32.8
Cc1cc(C)c2nc(NNC(=O)c3ccc(S(=O)(=O)N4CC(C)CC(C)C4)cc3)sc2c1 (stereo not given)	rCAG binder 42.7 | rCAG bind conf 48.7 | dCAG dye counter 24.4
O=C(NCCC1=CCCCC1)C1CCN(S(=O)(=O)c2cccc(C(F)(F)F)c2)CC1	none
COc1ccc(NC(=O)CSc2nc(O)cc(=O)n2-c2ccccc2)cc1	rCAG binder 37.7 (no result: NR2E3 ag-2) | rCAG bind conf inactive | dCAG dye counter 7.5
CC(=O)C1=C(C)N(Cc2ccc(F)cc2)C(=S)NC1c1cccc(Cl)c1 (stereo not given)	none (no result: NR2E3 ag-1, NR2E3 ag-2)
CCOC(=O)NC(=O)/C(C#N)=N\Nc1ccc(Cl)cc1	none
COc1ccc(S(=O)(=O)N2CCCCCC2)cc1NS(=O)(=O)c1cc(C(=O)O)cc(C)c1C	rCAG binder 47 | rCAG bind conf inactive | dCAG dye counter 5.9
CCC1=NN2C(=N)/C(=C/c3c(C)nn(-c4ccccc4)c3Cl)C(=O)N=C2S1	none
O=[N+]([O-])c1cc(Cl)ccc1Sc1cccc2cccnc12	none
Cc1cc(Nc2cccc(Cl)c2)nc(-c2ccccc2O)n1	rCAG binder 36.4 | rCAG bind conf inactive | dCAG dye counter 10.0
